The text below walks through data of ChEMBL document CHEMBL5260844, “Optimization of PDE3A Modulators for SLFN12-Dependent Cancer Cell Killing” (ACS Med Chem Lett, 2019).

The target of data set [1] is cGMP-inhibited 3',5'-cyclic phosphodiesterase 3A (Homo sapiens, UniProt Q14432). Briefly: Inhibition of human N-terminal His-GST-tagged recombinant PDE3A (669-end residues) using fluorescent labelled cAMP as substrate.
Data set [2] in a line: Plasma protein binding in mouse incubated for 5 hrs by UPLC-MS method. It counts as ADME, cell-free. Conditions: read-out: PPB (converted). The method, boiled down:
(§1)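 Plasma protein binding, human and mouse, reported as % bound, average of three values.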

In the next data set the test system is IMR-90. Briefly: Cytotoxicity against human IMR-90 cells assessed as cell growth inhibition upto 10 uM measured after 48 hrs by […] reagent based assay. It counts as functional. An outline of the steps:
(§2)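 Counterscreen viability assay in HCT116 colorectal cancer cells and IMR90 normal lung fibroblasts, run alongside DNMDP-sensitive lines.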

The nature of data set [3]: Stability in mouse plasma assessed as parent compound remaining after 5 hrs. It counts as ADME, cell-free. Conditions: read-out: Stability. An outline of the steps:
(§3)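 Human or mouse plasma incubation. Percent parent remaining at 5 h, average of three values.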

Data set [4] is described as follows: Stability in human plasma assessed as parent compound remaining after 5 hrs. Conditions: read-out: Stability. The format is ADME, cell-free. An outline of the steps: as §3
Data set [5] in a line: Microsomal stability in mouse liver microsomes assessed as parent compound remaining at 1 uM measured after 1 hr in presence of NADPH by UHPLC-MS analysis. The format is ADME, Microsome. Conditions: read-out: Stability. The method, boiled down: (§4)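 Test compound incubated with human or mouse liver microsomes. Percent remaining at 1 h reported as the average of three values.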
On the technique in general: Liver microsomes are a subcellular fraction often used to study metabolism.

In another data set the test system is HCT-116. Briefly: Cytotoxicity against human HCT-116 cells assessed as cell growth inhibition upto 10 uM measured after 48 hrs by […] reagent based assay. It counts as functional. An outline of the steps: as §2
Data set [6] relates to SK-MEL3. Briefly: Cytotoxicity against human SK-MEL3 cells assessed as cell growth inhibition upto 10 uM measured after 48 hrs by […] reagent based assay. It counts as functional. The note with it: SK-MEL3, 48 h.
Data set [7] can be described thus: Plasma protein binding in human incubated for 5 hrs by UPLC-MS method. Conditions: read-out: PPB (converted). The format is ADME, cell-free. The method, boiled down:
as §1

For data set [8], the target named is cGMP-inhibited 3',5'-cyclic phosphodiesterase 3B (Homo sapiens, UniProt Q13370). Briefly: Inhibition of human recombinant PDE3B.
The test system of a further data set is A549. Briefly: Cytotoxicity against human A549 cells assessed as cell growth inhibition upto 10 uM measured after 3 days by […] reagent based assay. Conditions: time 72.0 hrs.
A short description of data set [9]: Microsomal stability in human liver microsomes assessed as parent compound remaining measured after 1 hr in presence of NADPH by UHPLC-MS analysis. The format is ADME, Microsome. Conditions: read-out: Stability. The method, boiled down: as §4
Data set [10] deals with Ribonuclease SLFN12 (Homo sapiens) (UniProt Q8IYM2). The experiment in a line: Stabilization of PDE3A/V5-epitope tagged SLFN12 interaction in human HeLa cells at 10 uM incubated for 8 hrs by immunoblotting analysis. The format is cell-based. The method, boiled down:
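HeLa cells transfected with a plasmid expressing V5-tagged SLFN12, then exposed to 10 µM compound for 8 h. Lysates immunoprecipitated with anti-PDE3A antibody for endogenous PDE3A. Co-precipitated SLFN12-V5 detected by immunoblot with anti-V5 antibody.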
Background: Immunoblotting shows a protein as a band on a membrane.

For another data set, the species on record is Homo sapiens. Briefly: Inhibition of PDE1 (unknown origin) by 3H-cAMP scintillation proximity assay.
The test system of data set [11] is SK-MEL3. The experiment in a line: Antitumor activity against human SK-MEL3 cells xenografted in NMRI nude mouse assessed as tumor growth inhibition at 50 mg/kg, po administered once daily for 44 days. It counts as functional, organism-based. Conditions: time 44.0 day. The method, boiled down:
(§5)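 SK-MEL-3 melanoma cells inoculated subcutaneously into female NMRI nude mice. Oral dosing at 10 or 20 mg/kg twice daily, or 50 mg/kg once daily, with vehicle controls. Tumor area and tumor weight expressed relative to vehicle as T/C_rel.area and T/C_weight.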
(Xenograft models place foreign cells or tissue in a host animal.)

In another data set the target is Cytochrome P450 2C8 (Homo sapiens, UniProt P10632). Briefly: Inhibition of CYP2C8 (unknown origin). The format is ADME. An outline of the steps: (§6)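 CYP450 inhibition panel covering CYP1A2, 2C8, 2C9, 2D6 and 3A4, with compound tested at high concentrations.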
Chain of Cytochrome P450 2C8 (P10632 whole entry): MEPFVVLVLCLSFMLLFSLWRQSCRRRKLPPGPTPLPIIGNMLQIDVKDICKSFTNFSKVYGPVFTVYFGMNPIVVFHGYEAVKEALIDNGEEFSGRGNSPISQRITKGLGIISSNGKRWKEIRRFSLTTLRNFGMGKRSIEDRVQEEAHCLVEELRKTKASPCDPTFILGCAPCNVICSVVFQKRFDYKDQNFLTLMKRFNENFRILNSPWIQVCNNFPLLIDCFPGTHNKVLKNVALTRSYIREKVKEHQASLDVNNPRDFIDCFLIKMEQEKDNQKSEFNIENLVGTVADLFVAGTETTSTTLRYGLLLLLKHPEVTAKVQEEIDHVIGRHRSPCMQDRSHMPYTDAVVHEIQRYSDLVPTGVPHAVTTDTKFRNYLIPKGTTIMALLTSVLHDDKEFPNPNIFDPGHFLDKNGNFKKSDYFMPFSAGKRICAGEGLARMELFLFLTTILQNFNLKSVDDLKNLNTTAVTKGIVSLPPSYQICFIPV
The target of the next data set is Cytochrome P450 1A2 (Homo sapiens, UniProt P05177). The experiment in a line: Inhibition of CYP1A2 (unknown origin). The format is ADME. The method, boiled down:
as §6

A further data set has as its system HeLa. Briefly: Cytotoxicity against human HeLa cells assessed as cell growth inhibition measured after 48 hrs by […] reagent based assay. The format is functional.
The nature of data set [12]: Solubility of the compound. The format is physicochemical.
Data set [13] concerns the target cGMP-specific 3',5'-cyclic phosphodiesterase (Homo sapiens) (UniProt O76074). The experiment in a line: Inhibition of PDE5 (unknown origin) by 3H-cAMP scintillation proximity assay.
A short description of data set [14]: Toxicity in NMRI nude mouse assessed as tolerance at 20 mg/kg, po administered twice daily for 44 days. It counts as organism-based. Conditions: in vivo, 1056 h, time 44 day. The method, boiled down:
(§7)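 Female NMRI nude mice carrying subcutaneous SK-MEL-3 xenografts, given the compound orally at 10 or 20 mg/kg twice daily, or 50 mg/kg once daily. Tolerance judged by body weight loss (>10% critical) and toxicities.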

The target in another data set is Cytochrome P450 2C9 (Homo sapiens, UniProt P11712). Briefly: Inhibition of CYP2C9 (unknown origin). The format is ADME. The method, boiled down:
as §6

In a further data set the target is Cytochrome P450 3A4 (Homo sapiens, UniProt P08684). Briefly: Inhibition of CYP3A4 (unknown origin). The format is ADME. An outline of the steps:
as §6

The target in data set [15] is High affinity cAMP-specific and IBMX-insensitive 3',5'-cyclic phosphodiesterase 8A (Homo sapiens) (UniProt O60658). Briefly: Inhibition of PDE8A (unknown origin) by 3H-cAMP scintillation proximity assay.
Chain of High affinity cAMP-specific and IBMX-insensitive 3',5'-cyclic phosphodiesterase 8A (Homo sapiens) (O60658 whole entry): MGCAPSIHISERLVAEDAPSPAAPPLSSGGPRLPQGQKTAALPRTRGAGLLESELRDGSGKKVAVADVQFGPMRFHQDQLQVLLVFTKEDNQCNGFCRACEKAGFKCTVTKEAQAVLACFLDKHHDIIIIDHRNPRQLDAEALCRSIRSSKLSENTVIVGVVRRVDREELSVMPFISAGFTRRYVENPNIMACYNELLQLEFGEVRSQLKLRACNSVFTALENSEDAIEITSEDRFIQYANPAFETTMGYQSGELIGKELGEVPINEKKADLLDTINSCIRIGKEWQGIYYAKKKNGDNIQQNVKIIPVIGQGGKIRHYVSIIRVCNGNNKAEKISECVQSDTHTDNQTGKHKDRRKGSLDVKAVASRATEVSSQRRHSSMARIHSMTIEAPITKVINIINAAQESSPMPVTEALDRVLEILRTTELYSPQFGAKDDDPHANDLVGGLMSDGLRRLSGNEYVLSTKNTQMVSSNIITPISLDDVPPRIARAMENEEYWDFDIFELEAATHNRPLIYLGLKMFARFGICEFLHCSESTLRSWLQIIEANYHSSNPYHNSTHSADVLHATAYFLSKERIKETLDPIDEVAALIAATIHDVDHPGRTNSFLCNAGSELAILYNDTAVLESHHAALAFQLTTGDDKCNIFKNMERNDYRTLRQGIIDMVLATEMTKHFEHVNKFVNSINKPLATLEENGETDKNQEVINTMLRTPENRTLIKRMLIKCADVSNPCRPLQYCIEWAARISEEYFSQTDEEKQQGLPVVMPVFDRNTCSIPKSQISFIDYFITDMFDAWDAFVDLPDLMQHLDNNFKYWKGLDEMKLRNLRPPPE
Data set [16] has as its target Phosphodiesterase 6 (Homo sapiens) (UniProt Q13956+P18545+P35913+O43924+P16499+P51160). Briefly: Inhibition of PDE6 (unknown origin) by 3H-cAMP scintillation proximity assay. The format is protein assay.
Data set [17] concerns the target Voltage-gated inwardly rectifying potassium channel KCNH2 (Homo sapiens, UniProt Q12809). The experiment in a line: Binding affinity to hERG (unknown origin). The format is toxicity.
Data set [18] can be described thus: Toxicity in NMRI nude mouse assessed as tolerance at 10 mg/kg, po administered twice daily for 44 days. It counts as organism-based. The note with it: in vivo, 1056 h, time 44 day. The method, boiled down:
as §7

In data set [19] the test system is SK-MEL3. Briefly: Antitumor activity against human SK-MEL3 cells xenografted in NMRI nude mouse assessed as tumor growth inhibition at 20 mg/kg, po administered twice daily for 44 days. It counts as functional, organism-based. The note with it: time 44.0 day. The method, boiled down:
as §5

Data set [20] in a line: Selectivity ratio, ratio of IC50 for human PDE3B to EC50 for cytotoxicity against human HeLa cells.
Data set [21] can be described thus: Permeability across basolateral to apical side in human Caco-2 cells. It counts as ADME, cell-based. Conditions: read-out: permeability. The method, boiled down:
(§8)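 Caco2 monolayer permeability measured in the apical-to-basolateral and basolateral-to-apical directions, in nm/s. Efflux ratio calculated as B-A over A-B.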

Data set [22] relates to SK-MEL3. The experiment in a line: Antitumor activity against human SK-MEL3 cells xenografted in NMRI nude mouse assessed as tumor growth inhibition at 10 mg/kg, po administered twice daily for 44 days. It counts as functional, organism-based. The note with it: time 44.0 day. An outline of the steps: as §5
Data set [23] can be described thus: Efflux ratio of permeability in human Caco-2 cells. The format is ADME, cell-based. The method, boiled down: as §8
The target in the next data set is Cytochrome P450 2D6 (Homo sapiens, UniProt P10635). Briefly: Inhibition of CYP2D6 (unknown origin). It counts as ADME. An outline of the steps: as §6
Data set [24] has as its system SK-MEL3. Briefly: Antitumor activity against human SK-MEL3 cells xenografted in NMRI nude mouse assessed as tumor growth inhibition by measuring tumor to control ratio at 50 mg/kg, po administered once daily for 44 days. It counts as functional. The note with it: time 44 day. An outline of the steps:
as §5

Data set [25] addresses cGMP-dependent 3',5'-cyclic phosphodiesterase (Homo sapiens) (UniProt O00408). The experiment in a line: Inhibition of PDE2A (unknown origin) by 3H-cAMP scintillation proximity assay.
The nature of data set [26]: Permeability across apical to basolateral side in human Caco-2 cells. It counts as ADME, cell-based. Conditions: read-out: permeability. An outline of the steps: as §8
Data set [27] deals with SK-MEL3. The experiment in a line: Antitumor activity against human SK-MEL3 cells xenografted in NMRI nude mouse assessed as tumor weight by measuring tumor to control ratio at 50 mg/kg, po administered once daily for 44 days. It counts as functional. The note with it: time 44 day. An outline of the steps:
as §5

In data set [28] the target is 3',5'-cyclic-AMP phosphodiesterase 7B (Homo sapiens) (UniProt Q9NP56). Briefly: Inhibition of PDE7B (unknown origin) by 3H-cAMP scintillation proximity assay.
Chain of 3',5'-cyclic-AMP phosphodiesterase 7B (Homo sapiens) (Q9NP56 whole entry): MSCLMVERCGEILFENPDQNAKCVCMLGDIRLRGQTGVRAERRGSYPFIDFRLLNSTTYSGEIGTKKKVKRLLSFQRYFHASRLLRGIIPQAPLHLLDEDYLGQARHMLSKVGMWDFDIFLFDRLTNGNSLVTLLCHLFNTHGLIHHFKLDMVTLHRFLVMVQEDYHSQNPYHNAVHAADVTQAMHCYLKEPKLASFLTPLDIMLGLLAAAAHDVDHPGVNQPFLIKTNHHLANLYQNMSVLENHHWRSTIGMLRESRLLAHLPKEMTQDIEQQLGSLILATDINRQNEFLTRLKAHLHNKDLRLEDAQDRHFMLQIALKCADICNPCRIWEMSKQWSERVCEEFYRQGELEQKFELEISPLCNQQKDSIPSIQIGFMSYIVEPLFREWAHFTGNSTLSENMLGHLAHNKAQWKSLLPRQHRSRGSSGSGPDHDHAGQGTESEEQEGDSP
Data set [29] deals with High affinity cGMP-specific 3',5'-cyclic phosphodiesterase 9A (Homo sapiens) (UniProt O76083). The experiment in a line: Inhibition of PDE9A (unknown origin) by 3H-cAMP scintillation proximity assay.
A short description of data set [30]: Selectivity ratio, ratio of IC50 for human PDE3A to EC50 for cytotoxicity against human HeLa cells.
Data set [31] has as its target 3',5'-cyclic-AMP phosphodiesterase 4B (Homo sapiens) (UniProt Q07343). Briefly: Inhibition of PDE4B (unknown origin) by 3H-cAMP scintillation proximity assay.
Data set [32] in a line: Toxicity in NMRI nude mouse assessed as tolerance at 50 mg/kg, po administered once daily for 44 days. The format is organism-based. Conditions: in vivo, 1056 h, time 44 day. The method, boiled down:
as §7

The nature of data set [33]: Inhibition of PDE in human HeLa cells. It counts as cell-based.

SMILES strings stand for the structures. Converted amounts (≈) assume the structure as drawn. Counter-ions that a name gives are not always drawn. The source made the active and inactive calls. The calls are words filed in the database; no cut-off is given here.

Chain of Ribonuclease SLFN12 (Homo sapiens) (Q8IYM2 whole entry): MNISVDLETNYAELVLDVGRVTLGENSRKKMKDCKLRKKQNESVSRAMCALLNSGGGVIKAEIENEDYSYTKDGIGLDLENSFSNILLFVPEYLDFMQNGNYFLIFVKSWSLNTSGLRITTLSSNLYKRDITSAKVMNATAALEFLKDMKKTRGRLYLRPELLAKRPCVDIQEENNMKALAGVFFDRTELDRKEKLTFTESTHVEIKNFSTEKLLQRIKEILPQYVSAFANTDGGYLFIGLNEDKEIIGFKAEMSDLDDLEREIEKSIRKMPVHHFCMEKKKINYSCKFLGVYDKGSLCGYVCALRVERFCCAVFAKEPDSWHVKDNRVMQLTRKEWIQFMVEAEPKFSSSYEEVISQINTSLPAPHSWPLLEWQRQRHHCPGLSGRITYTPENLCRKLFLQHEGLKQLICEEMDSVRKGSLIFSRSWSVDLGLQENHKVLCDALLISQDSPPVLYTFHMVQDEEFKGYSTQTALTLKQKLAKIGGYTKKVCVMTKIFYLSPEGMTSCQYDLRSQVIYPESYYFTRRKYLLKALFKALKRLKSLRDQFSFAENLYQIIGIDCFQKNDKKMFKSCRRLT
Chain of cGMP-inhibited 3',5'-cyclic phosphodiesterase 3A (Q14432 whole entry): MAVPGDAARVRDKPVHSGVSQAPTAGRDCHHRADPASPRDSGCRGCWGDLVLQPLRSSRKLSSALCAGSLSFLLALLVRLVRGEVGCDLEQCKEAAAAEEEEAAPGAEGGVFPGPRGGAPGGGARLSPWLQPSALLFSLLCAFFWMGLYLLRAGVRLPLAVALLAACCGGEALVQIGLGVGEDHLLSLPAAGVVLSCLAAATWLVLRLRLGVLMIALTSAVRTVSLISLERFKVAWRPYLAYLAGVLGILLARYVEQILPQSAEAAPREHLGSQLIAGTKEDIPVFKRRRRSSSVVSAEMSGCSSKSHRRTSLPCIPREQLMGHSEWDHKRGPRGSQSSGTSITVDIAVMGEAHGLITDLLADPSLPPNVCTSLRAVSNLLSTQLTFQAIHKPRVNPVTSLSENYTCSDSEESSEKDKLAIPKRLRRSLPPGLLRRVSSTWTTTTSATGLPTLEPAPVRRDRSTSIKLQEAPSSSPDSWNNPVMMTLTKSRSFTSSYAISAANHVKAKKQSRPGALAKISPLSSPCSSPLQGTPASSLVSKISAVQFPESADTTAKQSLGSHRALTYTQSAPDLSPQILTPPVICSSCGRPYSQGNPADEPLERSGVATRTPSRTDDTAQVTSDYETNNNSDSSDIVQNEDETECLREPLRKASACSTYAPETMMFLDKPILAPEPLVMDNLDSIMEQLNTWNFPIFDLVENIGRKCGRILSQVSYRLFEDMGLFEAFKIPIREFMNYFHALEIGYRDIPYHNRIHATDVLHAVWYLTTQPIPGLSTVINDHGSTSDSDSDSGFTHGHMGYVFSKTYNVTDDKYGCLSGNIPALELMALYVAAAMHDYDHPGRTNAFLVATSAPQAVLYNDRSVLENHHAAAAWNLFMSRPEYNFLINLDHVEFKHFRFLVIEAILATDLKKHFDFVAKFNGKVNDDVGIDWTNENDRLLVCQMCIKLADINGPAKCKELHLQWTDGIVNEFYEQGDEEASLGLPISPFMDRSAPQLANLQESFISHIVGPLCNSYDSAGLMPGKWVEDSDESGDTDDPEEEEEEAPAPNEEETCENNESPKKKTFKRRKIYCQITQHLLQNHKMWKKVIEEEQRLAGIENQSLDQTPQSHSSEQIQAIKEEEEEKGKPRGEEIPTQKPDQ
Chain of cGMP-dependent 3',5'-cyclic phosphodiesterase (Homo sapiens) (O00408 whole entry): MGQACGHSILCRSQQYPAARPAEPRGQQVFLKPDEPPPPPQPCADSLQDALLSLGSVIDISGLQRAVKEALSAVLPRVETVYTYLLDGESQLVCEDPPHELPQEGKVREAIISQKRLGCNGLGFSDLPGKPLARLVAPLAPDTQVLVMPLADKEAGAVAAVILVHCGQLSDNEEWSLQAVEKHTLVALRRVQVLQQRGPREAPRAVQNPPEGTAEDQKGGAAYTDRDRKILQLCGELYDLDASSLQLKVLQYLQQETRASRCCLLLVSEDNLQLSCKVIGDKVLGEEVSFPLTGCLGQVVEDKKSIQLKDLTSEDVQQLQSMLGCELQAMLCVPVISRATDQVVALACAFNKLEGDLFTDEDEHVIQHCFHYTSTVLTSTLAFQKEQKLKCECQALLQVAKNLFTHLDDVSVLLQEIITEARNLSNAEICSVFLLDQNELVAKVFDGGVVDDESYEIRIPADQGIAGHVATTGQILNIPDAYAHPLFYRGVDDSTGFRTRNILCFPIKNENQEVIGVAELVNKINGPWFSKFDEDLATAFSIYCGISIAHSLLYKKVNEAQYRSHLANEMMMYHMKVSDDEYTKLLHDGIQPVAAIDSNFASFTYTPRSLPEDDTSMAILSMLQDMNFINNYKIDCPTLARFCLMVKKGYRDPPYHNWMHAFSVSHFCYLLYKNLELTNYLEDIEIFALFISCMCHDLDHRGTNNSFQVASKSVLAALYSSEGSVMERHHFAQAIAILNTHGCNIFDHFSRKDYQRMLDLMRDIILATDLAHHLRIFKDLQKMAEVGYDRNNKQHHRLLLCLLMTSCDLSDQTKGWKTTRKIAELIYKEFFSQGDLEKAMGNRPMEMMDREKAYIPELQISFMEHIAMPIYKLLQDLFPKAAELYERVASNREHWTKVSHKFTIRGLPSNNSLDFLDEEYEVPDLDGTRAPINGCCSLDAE
Chain of Cytochrome P450 2C9 (P11712 whole entry): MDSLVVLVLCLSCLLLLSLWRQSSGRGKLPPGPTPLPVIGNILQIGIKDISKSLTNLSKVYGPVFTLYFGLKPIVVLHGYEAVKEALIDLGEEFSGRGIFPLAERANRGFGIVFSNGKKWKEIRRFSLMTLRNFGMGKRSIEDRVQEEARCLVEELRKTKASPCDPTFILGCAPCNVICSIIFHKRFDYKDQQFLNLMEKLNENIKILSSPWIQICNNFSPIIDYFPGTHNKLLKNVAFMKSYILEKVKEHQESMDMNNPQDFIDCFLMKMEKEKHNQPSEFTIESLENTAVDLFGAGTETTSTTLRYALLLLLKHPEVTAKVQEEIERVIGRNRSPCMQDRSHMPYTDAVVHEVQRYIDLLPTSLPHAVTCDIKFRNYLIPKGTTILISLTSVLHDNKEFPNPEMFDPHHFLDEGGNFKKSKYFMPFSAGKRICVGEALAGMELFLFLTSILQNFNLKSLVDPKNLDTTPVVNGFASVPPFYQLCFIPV

With `CCN(CC)c1ccc(C2=NNC(=O)CC2C)cc1[N+](=O)[O-]` (stereo unspecified), the IC50 (usually the midpoint of a concentration-inhibition curve) stood at 25 nM in [1] and 100 nM in data set [8]. Further, the fraction unbound at 5 h in data set [2] is 0.08; in [7], 0.13. Besides, the outcome in the data set with IMR-90, in the data set on HCT-116 and with A549 was inactive. In addition, the results for the remaining at 5 h in data set [3] and in data set [4] were 87% and 85%, respectively. In addition, in data set [5], the remaining at 1 h, 1 µM worked out at 23%. Further, in the data set with SK-MEL3 [6], the EC50 (commonly the concentration at which the effect is half-maximal) is 12 nM. The remaining at 1 h in data set [9] worked out at 95%. In [10], the result was Active.
Consider `C[C@@H]1CC(=O)NN=C1c1ccc(N2CCOCC2)c(F)c1`, for which the inhibition result (in the data set listed under Homo sapiens; in data set [13]; in [15]; in [16]; in [25]; in data set [28]) was “inactive” in each case. The inhibition entry in [29] and in [31] was “inactive” each time. Moreover, the TGI entry in the data set with SK-MEL3 [11], with SK-MEL3 [19] and in the data set on SK-MEL3 [22] was “Active” throughout. Further, the “inhibition (INH)” value against Cytochrome P450 2C8, against Cytochrome P450 1A2, at Cytochrome P450 2C9, against Cytochrome P450 3A4 and on Cytochrome P450 2D6 was “Not Active” each time. Moreover, the IC50 in [1] worked out at 10 nM. Also, the EC50 worked out at 1.6 nM in the data set on HeLa and 1.3 nM in the data set with SK-MEL3 [6]. In addition, the solubility (commonly the concentration that dissolves in the medium under given conditions) in [12] came out at 1000 µM (≈ 291 µg/mL). Also, the result in the data set with IMR-90, in the data set with HCT-116 and in the data set on A549 was inactive. Further, the Activity entry in [14] is on record as “Non-Toxic”; in data set [17] it was “Not Active”; in data set [18], “Non-Toxic”; in data set [32], “Non-Toxic”. For the same molecule, the “Ratio IC50/EC50” value in data set [20] and in [30] was 2.4 in each case. In addition, the Papp B→A in data set [21] came to 19.8 ×10⁻⁶ cm/s. In addition, the efflux ratio (usually a quotient of directional permeabilities that is used to spot active efflux) in data set [23] amounted to 0.71. For the same molecule, the T/C was 0.09 in the data set with SK-MEL3 [24] and 0.16 in the data set on SK-MEL3 [27]. The Papp A→B in [26] stood at 27.9 ×10⁻⁶ cm/s. For the same molecule, the outcome in [10] was Active.
`COc1cc2c(cc1OC)-c1c/c(=N\c3c(C)cc(C)cc3C)n(C)c(=O)n1CC2` [TREQUINSIN HYDROCHLORIDE]: the outcome in the data set with IMR-90 and in the data set on HCT-116 was inactive. In addition, in [33], the IC50 stood at 0.25 nM.
